Test results: ChEMBL document CHEMBL2016516, “Design, synthesis and biological evaluation of novel chalcone derivatives as antitubulin agents” (Bioorg Med Chem, 2012)
Values after ≈ are worked out from the molar mass of the structure shown.

Assays:
[1] = Inhibition of bovine tubulin polymerization after 20 mins by spectrophotometry; parameters: species or system Bos taurus
Summary of the method: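 Tubulin was purified from bovine brain. Varying compound concentrations were preincubated with 10 µM tubulin in glutamate buffer at 30 °C, then cooled to 0 °C. GTP was added and the mixtures were moved to 0 °C cuvettes. They were then warmed to 30 °C in a recording spectrophotometer, with assembly followed turbidimetrically.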

MCF7 [2] = test: Antiproliferative activity against human MCF7 cells after 48 hrs by MTT assay; format: functional, cell-based; settings: MCF7, 48 h
Summary of the method: (§1)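 Cells grown to log phase in RPMI 1640 with 10% FBS, diluted to 2 × 10⁴ cells/mL and seeded, then incubated 24 h at 37 °C, 5% CO₂ before treatment. Samples at pre-set concentrations were added in six wells, with colchicine and CA-4 as references. After 48 h, MTT in PBS was added for 4 h, followed by extraction solution (10% SDS).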

A549 = test: Antiproliferative activity against human A549 cells after 48 hrs by MTT assay; format: functional, cell-based; settings: A549, 48 h; summary of the method: as §1
MCF7 [3] = test: Cell cycle arrest in human MCF7 cells assessed as accumulation in G2/M phase at 5 ug/ml after 24 hrs by flow cytometry (reference value: 12.99%); format: functional
MCF7 [4] = test: Cell cycle arrest in human MCF7 cells assessed as accumulation in G0/G1 phase at 5 ug/ml after 24 hrs by flow cytometry (reference value: 47.79%); format: functional
MCF7 [5] = test: Cell cycle arrest in human MCF7 cells assessed as accumulation in S phase at 5 ug/ml after 24 hrs by flow cytometry (reference value: 8.06%); format: functional

IC50 [1] [µg/mL]	IC50 (MCF7 [2]) [µg/mL]	IC50 (A549) [µg/mL]	SMILES	Activity (MCF7 [3]) [%]	Activity (MCF7 [4]) [%]	Activity (MCF7 [5]) [%]
5.68 (≈ 9.01 µM)	1.44 (≈ 2.29 µM)	10.1 (≈ 16.1 µM)	Cc1ccc(C(=O)/C=C/c2cc(Br)cc(Br)c2Oc2c([N+](=O)[O-])cc(C(F)(F)F)cc2[N+](=O)[O-])cc1	–	–	–
4.87 (≈ 9 µM)	0.7 (≈ 1.29 µM)	10 (≈ 18.6 µM)	Cc1ccc(C(=O)/C=C/c2cc(Cl)cc(Cl)c2Oc2c([N+](=O)[O-])cc(C(F)(F)F)cc2[N+](=O)[O-])cc1	–	–	–
6.41 (≈ 11.6 µM)	0.55 (≈ 0.998 µM)	6.85 (≈ 12.4 µM)	Cc1ccc(C(=O)/C=C/c2cc(Br)ccc2Oc2c([N+](=O)[O-])cc(C(F)(F)F)cc2[N+](=O)[O-])cc1	–	–	–
1.42 (≈ 2.8 µM)	0.03 (≈ 0.0592 µM)	0.95 (≈ 1.87 µM)	Cc1ccc(C(=O)/C=C/c2cc(Cl)ccc2Oc2c([N+](=O)[O-])cc(C(F)(F)F)cc2[N+](=O)[O-])cc1	67.93	2.36	1.55
6.02 (≈ 9.32 µM)	3.53 (≈ 5.46 µM)	13.2 (≈ 20.4 µM)	COc1ccc(C(=O)/C=C/c2cc(Br)cc(Br)c2Oc2c([N+](=O)[O-])cc(C(F)(F)F)cc2[N+](=O)[O-])cc1	–	–	–
6.56 (≈ 11.8 µM)	2.69 (≈ 4.83 µM)	12.5 (≈ 22.5 µM)	COc1ccc(C(=O)/C=C/c2cc(Cl)cc(Cl)c2Oc2c([N+](=O)[O-])cc(C(F)(F)F)cc2[N+](=O)[O-])cc1	–	–	–
4.08 (≈ 7.19 µM)	2.32 (≈ 4.09 µM)	12.6 (≈ 22.3 µM)	COc1ccc(C(=O)/C=C/c2cc(Br)ccc2Oc2c([N+](=O)[O-])cc(C(F)(F)F)cc2[N+](=O)[O-])cc1	–	–	–
4.83 (≈ 9.24 µM)	1.83 (≈ 3.5 µM)	11.5 (≈ 22 µM)	COc1ccc(C(=O)/C=C/c2cc(Cl)ccc2Oc2c([N+](=O)[O-])cc(C(F)(F)F)cc2[N+](=O)[O-])cc1	–	–	–
15.31 (≈ 24.1 µM)	8.06 (≈ 12.7 µM)	120 (≈ 190 µM)	O=C(/C=C/c1cc(Br)cc(Br)c1Oc1c([N+](=O)[O-])cc(C(F)(F)F)cc1[N+](=O)[O-])c1ccc(F)cc1	–	–	–
9.62 (≈ 17.6 µM)	5.02 (≈ 9.21 µM)	29.3 (≈ 53.8 µM)	O=C(/C=C/c1cc(Cl)cc(Cl)c1Oc1c([N+](=O)[O-])cc(C(F)(F)F)cc1[N+](=O)[O-])c1ccc(F)cc1	–	–	–
12.31 (≈ 22.2 µM)	6.01 (≈ 10.8 µM)	26.3 (≈ 47.4 µM)	O=C(/C=C/c1cc(Br)ccc1Oc1c([N+](=O)[O-])cc(C(F)(F)F)cc1[N+](=O)[O-])c1ccc(F)cc1	–	–	–
11.66 (≈ 22.8 µM)	5.17 (≈ 10.1 µM)	23.8 (≈ 46.6 µM)	O=C(/C=C/c1cc(Cl)ccc1Oc1c([N+](=O)[O-])cc(C(F)(F)F)cc1[N+](=O)[O-])c1ccc(F)cc1	–	–	–
12.6 (≈ 19.4 µM)	6.76 (≈ 10.4 µM)	19.4 (≈ 29.9 µM)	O=C(/C=C/c1cc(Br)cc(Br)c1Oc1c([N+](=O)[O-])cc(C(F)(F)F)cc1[N+](=O)[O-])c1ccc(Cl)cc1	–	–	–
6.34 (≈ 11.3 µM)	4.54 (≈ 8.08 µM)	17.2 (≈ 30.7 µM)	O=C(/C=C/c1cc(Cl)cc(Cl)c1Oc1c([N+](=O)[O-])cc(C(F)(F)F)cc1[N+](=O)[O-])c1ccc(Cl)cc1	–	–	–
7.14 (≈ 12.5 µM)	4.74 (≈ 8.29 µM)	16.5 (≈ 28.9 µM)	O=C(/C=C/c1cc(Br)ccc1Oc1c([N+](=O)[O-])cc(C(F)(F)F)cc1[N+](=O)[O-])c1ccc(Cl)cc1	–	–	–
4.68 (≈ 8.88 µM)	3.21 (≈ 6.09 µM)	11.7 (≈ 22.2 µM)	O=C(/C=C/c1cc(Cl)ccc1Oc1c([N+](=O)[O-])cc(C(F)(F)F)cc1[N+](=O)[O-])c1ccc(Cl)cc1	–	–	–
10.01 (≈ 14.4 µM)	2.87 (≈ 4.13 µM)	16.8 (≈ 24.2 µM)	O=C(/C=C/c1cc(Br)cc(Br)c1Oc1c([N+](=O)[O-])cc(C(F)(F)F)cc1[N+](=O)[O-])c1ccc(Br)cc1	–	–	–
9.46 (≈ 15.6 µM)	2.6 (≈ 4.29 µM)	14.5 (≈ 23.9 µM)	O=C(/C=C/c1cc(Cl)cc(Cl)c1Oc1c([N+](=O)[O-])cc(C(F)(F)F)cc1[N+](=O)[O-])c1ccc(Br)cc1	–	–	–
6.25 (≈ 10.1 µM)	2.17 (≈ 3.52 µM)	13.7 (≈ 22.3 µM)	O=C(/C=C/c1cc(Br)ccc1Oc1c([N+](=O)[O-])cc(C(F)(F)F)cc1[N+](=O)[O-])c1ccc(Br)cc1	–	–	–
4.62 (≈ 8.08 µM)	1.41 (≈ 2.47 µM)	10.9 (≈ 19 µM)	O=C(/C=C/c1cc(Cl)ccc1Oc1c([N+](=O)[O-])cc(C(F)(F)F)cc1[N+](=O)[O-])c1ccc(Br)cc1	–	–	–

SMILES	IC50 [1] [µg/mL]	IC50 (MCF7 [2]) [µg/mL]	IC50 (A549) [µg/mL]	Activity (MCF7 [3]) [%]	Activity (MCF7 [4]) [%]	Activity (MCF7 [5]) [%]
COc1cc2c(c(OC)c1OC)-c1ccc(OC)c(=O)cc1[C@@H](NC(C)=O)CC2 [COLCHICINE]	1.7 (≈ 4.26 µM)	0.51 (≈ 1.28 µM)	0.74 (≈ 1.85 µM)	78.1	1.96	1.34
COc1ccc(/C=C\c2cc(OC)c(OC)c(OC)c2)cc1O [COMBRETASTATIN A4]	0.81 (≈ 2.56 µM)	0.43 (≈ 1.36 µM)	0.53 (≈ 1.68 µM)	–	–	–
